The target of data set [1] is T1, Amine oxidase [flavin-containing] A (Homo sapiens, UniProt P21397).
T1 sequence (P21397 whole entry): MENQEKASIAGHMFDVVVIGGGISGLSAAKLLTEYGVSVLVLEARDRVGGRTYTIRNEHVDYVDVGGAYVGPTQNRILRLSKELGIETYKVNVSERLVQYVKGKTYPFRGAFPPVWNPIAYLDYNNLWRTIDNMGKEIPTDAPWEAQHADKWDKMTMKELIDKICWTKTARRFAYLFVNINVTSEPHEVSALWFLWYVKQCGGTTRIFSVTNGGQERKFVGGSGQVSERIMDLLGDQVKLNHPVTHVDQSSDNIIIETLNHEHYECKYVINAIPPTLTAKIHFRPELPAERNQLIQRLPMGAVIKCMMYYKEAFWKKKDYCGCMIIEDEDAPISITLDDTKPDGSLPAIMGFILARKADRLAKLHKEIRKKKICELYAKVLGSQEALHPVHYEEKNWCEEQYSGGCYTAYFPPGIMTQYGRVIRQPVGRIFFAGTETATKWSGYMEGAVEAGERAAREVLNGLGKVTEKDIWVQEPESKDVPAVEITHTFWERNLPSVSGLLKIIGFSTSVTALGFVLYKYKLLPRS
The experiment in a line: Inhibition of human recombinant MAOA expressed in insect cells assessed as oxidation of kynuramine substrate at 50 uM measured after additional substrate added after 90 mins incubation. Conditions: 1.5 h; call rule not given here. Summed up: (§1)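 Recombinant human MAO-A incubated with kynuramine, with or without inhibitor. Product formation followed over time. A second equivalent of substrate (150 µM kynuramine) added at 90 min and fresh enzyme added at 120 min.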

In data set [2] the test system is Mus musculus. The experiment in a line: Neurotoxicity in C57BL/6J mouse assessed as reduction of striatal tyrosine hydroxylase level at 12.5 mg/kg, sc after 72 hrs by ELISA. Conditions: in vivo. Also on record: dose 12.5 mg/kg, route subcutaneous. Type of data set: toxicity, organism-based. Summed up:
(§2)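 Female C57BL/6J mice aged 3–4 months, single sc dose, 0.9% saline vehicle, killed 72 h post-dose. Striatum homogenised in hot 1% SDS. GFAP or TH measured by detergent-based sandwich ELISA.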
(An ELISA detects its analyte on a solid surface through an enzyme-linked reagent.)

Data set [3] deals with T1, Amine oxidase [flavin-containing] A. The experiment in a line: Inhibition of human recombinant MAOA expressed in insect cells assessed as oxidation of kynuramine substrate at 50 uM measured after additional enzyme added after 120 mins incubation. Conditions: 2 h. Summed up: as §1
For data set [4], the system named is Mus musculus. The experiment in a line: Neurotoxicity in C57BL/6J mouse assessed as increase of striatal GFAP level at 12.5 mg/kg, sc after 72 hrs by ELISA. Type of data set: toxicity, organism-based. Conditions: in vivo. On the set-up: dose 12.5 mg/kg, route subcutaneous. Summed up: as §2
For data set [5], the target named is T1, Amine oxidase [flavin-containing] A. In words: Inhibition of human recombinant MAOA expressed in insect cells assessed as oxidation of kynuramine substrate at 2 mM measured after additional enzyme added after 120 mins incubation. Conditions: 2 h, 2000 µM. The method in brief:
as §1

Data set [6] shares this target. The experiment in a line: Inhibition of human recombinant MAOA expressed in insect cells assessed as oxidation of kynuramine substrate at 2 mM measured after additional substrate added after 90 mins incubation. Conditions: 1.5 h. The method in brief: as §1
The target is the same in data set [7]. In words: Inhibition of human recombinant MAOA expressed in insect cells using kynuramine substrate after 60 mins.
Data set [8] has the same target. The experiment in a line: Competitive inhibition of human recombinant MAO-A assessed as dissociation constant for enzyme-inhibitor complex by Lineweaver-Burk plot analysis. The method in brief:
(§3)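 Human recombinant MAO-A (0.005 mg/mL) in 0.1 M sodium phosphate pH 7.4 made isotonic with NaCl, 37 °C, 30 min. Initial oxidation rates at four kynuramine levels (50–150 µM) without or with four inhibitor concentrations (range per compound, 5–1000 µM). Ki from Lineweaver–Burk plots and replots by linear regression; triplicate.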

For data set [9] the target is unchanged. The experiment in a line: Competitive inhibition of human recombinant MAO-A assessed as dissociation constant for enzyme-inhibitor-substrate complex by Lineweaver-Burk plot analysis. Summed up:
as §3

Data set [10] concerns the target T2, Amine oxidase [flavin-containing] B (Homo sapiens, UniProt P27338).
T2 sequence (P27338 whole entry): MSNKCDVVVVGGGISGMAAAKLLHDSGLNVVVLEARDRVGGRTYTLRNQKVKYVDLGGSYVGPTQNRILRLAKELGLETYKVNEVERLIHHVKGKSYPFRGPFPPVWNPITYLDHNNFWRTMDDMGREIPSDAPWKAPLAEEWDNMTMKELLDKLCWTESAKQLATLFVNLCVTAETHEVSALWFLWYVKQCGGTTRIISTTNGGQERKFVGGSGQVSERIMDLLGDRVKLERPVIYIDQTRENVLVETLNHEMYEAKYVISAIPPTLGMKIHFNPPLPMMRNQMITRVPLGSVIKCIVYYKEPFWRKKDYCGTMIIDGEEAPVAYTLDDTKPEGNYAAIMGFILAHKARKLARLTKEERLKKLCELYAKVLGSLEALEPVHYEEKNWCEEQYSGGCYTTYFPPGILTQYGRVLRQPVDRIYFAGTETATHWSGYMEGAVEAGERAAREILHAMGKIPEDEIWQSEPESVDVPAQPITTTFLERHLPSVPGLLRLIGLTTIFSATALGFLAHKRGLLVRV
In words: Inhibition of human recombinant MAOB expressed in insect cells using benzylamine hydrochloride as substrate after 30 mins. The method in brief:
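Human recombinant MAO-B (0.01 mg/mL) in 0.1 M isotonic phosphate buffer pH 7.4, inhibitor 0–7000 µM, benzylamine 1000 µM final, 30 min at 37 °C. Stopped with perchloric acid; benzaldehyde measured by reverse-phase HPLC with UV 254 nm. IC50 from sigmoidal log dose–response fit; triplicate, mean ± SD.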

The species named for a further data set is Homo sapiens. In words: Selectivity index, ratio of IC50 for human recombinant MAOB to IC50 for human recombinant MAOA. Summed up:
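MAO-A (0.005 mg/mL; 150 μM kynuramine, 60 min, 37 °C, […]) and MAO-B (0.01 mg/mL; 1000 μM benzylamine, 30 min, 37 °C, perchloric acid stop, benzaldehyde by HPLC-UV at 254 nm) in isotonic 0.1 M phosphate pH 7.4. Inhibitor 0–7000 μM. IC50s from sigmoidal log curves in triplicate. SI = MAO-B IC50 / MAO-A IC50.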

Consider 2 compounds from ChEMBL document CHEMBL1938394, “Time-dependent slowly-reversible inhibition of monoamine oxidase A by N-substituted 1,2,3,6-tetrahydropyridines” (Bioorg Med Chem, 2011).

As a reminder, the IC50 is the concentration that gives 50% inhibition. As a reminder, the Ki is a dissociation constant, usually derived from enzyme kinetics or from competition with a known ligand.

For the compound `CN1CC=C(c2ccccc2)CC1`, the “inhibition (INH)” value in [1] and in [3] was “Active” in each case. Also, the Activity entry in the data set with Mus musculus [2] and in the data set with Mus musculus [4] was “Toxic” each time.

Regarding `c1ccc(CCN2CCCCC2)cc1` [1-PHENETHYLPIPERIDINE], the “inhibition (INH)” value in data set [5] and in data set [6] was “Active” throughout. Moreover, the IC50 in data set [7] is 757 µM; in data set [10], 762 µM. Also, the Ki in data set [8] was determined as 121 µM; in data set [9], 3680 µM. In addition, in the data set listed under Homo sapiens, the Ratio IC50 was determined as 1.
